The text below walks through data of ChEMBL document CHEMBL4814038, “Discovery of sertraline and its derivatives able to combat drug-resistant gastric cancer cell via inducing apoptosis” (Bioorg Med Chem Lett, 2021).

For experiment [1], the system named is SGC-7901. Nature of the experiment: Antiproliferative activity against cisplatin resistant human SGC-7901 cells assessed as sensitizing activity at 20 uM in presence of cisplatin. It is filed as functional, cell-based. The method, boiled down: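 Cisplatin-resistant SGC-7901/DDP cells treated with each compound at 20 μM in combination with DDP (15 μM). Sensitizing effect read as inhibition of proliferation.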

Experiment [2] relates to SGC-7901. Nature of the experiment: Antiproliferative activity against cisplatin resistant human SGC-7901 cells assessed as sensitizing activity in presence of cisplatin. It is filed as functional, cell-based. Put shortly: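 Cisplatin-resistant SGC-7901/DDP cells co-treated with DDP (15 μM) and compound over 1.0, 2.0, 4.0, 8.0, 12, 16, 20, 24 μM. IC50 derived from inhibition of proliferation.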

The test system of experiment [3] is SGC-7901. As to the kind of experiment: Induction of apoptosis in human SGC-7901 cells assessed as upregulation of cleaved caspase 3 expression level by Western blotting analysis. It is filed as functional, cell-based. The conditions noted are these: dose 3-6 µM. For orientation: Immunoblotting shows a protein as a band on a membrane.
Experiment [4] relates to SGC-7901. Nature of the experiment: Induction of apoptosis in human SGC-7901 cells assessed as viable cells at 8 uM by FITC/PI staining based flow cytometry analysis (reference value: 94.3 %). Type of experiment: functional. The note with it: read-out: Activity. (A flow cytometer gives signals particle by particle.)
Experiment [5] relates to SGC-7901. As to the kind of experiment: Induction of apoptosis in human SGC-7901 cells assessed as early apoptotic cells at 8 uM by FITC/PI staining based flow cytometry analysis (reference value: 3.06 %). Type of experiment: functional.
In experiment [6] the test system is SGC-7901. As to the kind of experiment: Induction of apoptosis in human SGC-7901 cells assessed as late apoptotic cells at 8 uM by FITC/PI staining based flow cytometry analysis (reference value: 2.56 %). Type of experiment: functional.
In experiment [7] the test system is SGC-7901. Nature of the experiment: Induction of apoptosis in human SGC-7901 cells assessed as necrotic cells at 8 uM by FITC/PI staining based flow cytometry analysis (reference value: 0.068 %). It is filed as functional.
For experiment [8], the system named is SGC-7901. Nature of the experiment: Induction of cell cycle arrest in human SGC-7901 cells assessed as accumulation at G0/G1 phase at 8 to 16 uM by flow cytometry analysis. Type of experiment: functional, cell-based. The conditions noted are these: dose 8-16 µM. Put shortly:
(§1)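 SGC-7901/DDP cells exposed to DDP (15 μM) with compound at 8 and 16 μM (parent) or 3 and 6 μM (derivatives). Cell-cycle distribution measured by flow cytometry, with G0/G1 fraction scored.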

A short description of experiment [9]: Effect on PI3K/AKT/mTOR signaling pathway in human SGC-7901 cells assessed as reduction in phosphorylated PI3K expression at 8 to 16 uM by Western blotting analysis. It is filed as cell-based. The note with it: filed as modulator, dose 8-16 µM. Put shortly:
(§2)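 SGC-7901/DDP cells given DDP (15 μM) alone or with compound at 8 and 16 μM (parent) or 3 and 6 μM (derivatives). PI3K, Akt, mTOR and their phosphorylated forms detected by Western blotting.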

Experiment [10] is described as follows: Effect on PI3K/AKT/mTOR signaling pathway in human SGC-7901 cells assessed as reduction in phosphorylated PI3K expression at 3 to 6 uM by Western blotting analysis. It is filed as cell-based. The conditions noted are these: filed as modulator, dose 3-6 µM. Put shortly:
as §2

The nature of experiment [11]: Effect on PI3K/AKT/mTOR signaling pathway in human SGC-7901 cells assessed as reduction in phosphorylated AKT expression at 8 to 16 uM by Western blotting analysis. It is filed as cell-based. The note with it: filed as modulator, dose 8-16 µM. The method, boiled down:
as §2

Experiment [12] is described as follows: Effect on PI3K/AKT/mTOR signaling pathway in human SGC-7901 cells assessed as reduction in phosphorylated AKT expression at 3 to 6 uM by Western blotting analysis. The note with it: filed as modulator, dose 3-6 µM. Type of experiment: cell-based. Put shortly:
as §2

Experiment [13] can be described thus: Effect on PI3K/AKT/mTOR signaling pathway in human SGC-7901 cells assessed as reduction in phosphorylated mTOR expression at 8 to 16 uM by Western blotting analysis. Type of experiment: cell-based. The conditions noted are these: filed as modulator, dose 8-16 µM. The method, boiled down:
as §2

Experiment [14] can be described thus: Effect on PI3K/AKT/mTOR signaling pathway in human SGC-7901 cells assessed as reduction in phosphorylated mTOR expression at 3 to 6 uM by Western blotting analysis. It is filed as cell-based. The conditions noted are these: filed as modulator, dose 3-6 µM. Put shortly:
as §2

Experiment [15] can be described thus: Effect on PI3K/AKT/mTOR signaling pathway in human SGC-7901 cells assessed as change in total PI3K expression at 8 to 16 uM by Western blotting analysis. Type of experiment: cell-based. The note with it: dose 8-16 µM. The method, boiled down:
as §2

A short description of experiment [16]: Effect on PI3K/AKT/mTOR signaling pathway in human SGC-7901 cells assessed as change in total AKT expression at 8 to 16 uM by Western blotting analysis. It is filed as cell-based. The conditions noted are these: dose 8-16 µM. Put shortly: as §2
A short description of experiment [17]: Effect on PI3K/AKT/mTOR signaling pathway in human SGC-7901 cells assessed as change in total mTOR expression at 8 to 16 uM by Western blotting analysis. It is filed as cell-based. The conditions noted are these: dose 8-16 µM. The method, boiled down: as §2
The test system of experiment [18] is SGC-7901. As to the kind of experiment: Induction of apoptosis in human SGC-7901 cells assessed as viable cells at 3 uM by FITC/PI staining based flow cytometry analysis (reference value: 94.3 %). It is filed as functional. The conditions noted are these: read-out: Activity.
Experiment [19] relates to SGC-7901. Nature of the experiment: Induction of apoptosis in human SGC-7901 cells assessed as early apoptotic cells at 3 uM by FITC/PI staining based flow cytometry analysis (reference value: 3.06 %). Type of experiment: functional.
For experiment [20], the system named is SGC-7901. Nature of the experiment: Induction of apoptosis in human SGC-7901 cells assessed as late apoptotic cells at 3 uM by FITC/PI staining based flow cytometry analysis (reference value: 2.56 %). Type of experiment: functional.
Experiment [21] has as its system SGC-7901. As to the kind of experiment: Induction of apoptosis in human SGC-7901 cells assessed as necrotic cells at 3 uM by FITC/PI staining based flow cytometry analysis (reference value: 0.068 %). It is filed as functional.
In experiment [22] the test system is SGC-7901. As to the kind of experiment: Induction of cell cycle arrest in human SGC-7901 cells assessed as accumulation at G0/G1 phase at 3 to 6 uM by flow cytometry analysis. Type of experiment: functional, cell-based. The note with it: dose 3-6 µM. The method, boiled down: as §1
A short description of experiment [23]: Effect on PI3K/AKT/mTOR signaling pathway in human SGC-7901 cells assessed as change in total PI3K expression at 3 to 6 uM by Western blotting analysis. It is filed as cell-based. The note with it: dose 3-6 µM. Put shortly:
as §2

Experiment [24] can be described thus: Effect on PI3K/AKT/mTOR signaling pathway in human SGC-7901 cells assessed as change in total mTOR expression at 3 to 6 uM by Western blotting analysis. It is filed as cell-based. The note with it: dose 3-6 µM. Put shortly:
as §2

Experiment [25] can be described thus: Effect on PI3K/AKT/mTOR signaling pathway in human SGC-7901 cells assessed as change in total AKT expression at 3 to 6 uM by Western blotting analysis. It is filed as cell-based. The conditions noted are these: dose 3-6 µM. Put shortly:
as §2

Activity calls are given as the source filed them. No cut-off for these calls is given here.

Consider `Clc1ccc([C@@H]2CC[C@@H](NCc3ccc4c(c3)OCO4)c3ccccc32)cc1Cl`, for which the outcome in the experiment with SGC-7901 [1] was inactive.
Still for that read-out and setting: under `O=C(CCCCl)N[C@H]1CC[C@H](c2ccc(Cl)c(Cl)c2)c2ccccc21` stands “inactive”.
For orientation: IC50 means the concentration that inhibits the measured activity by half. Regarding `NCCCCCCN[C@@H]1CC[C@H](c2ccc(Cl)c(Cl)c2)c2ccccc21` (relative stereo), in the experiment with SGC-7901 [1], the result was Active. Further, in the experiment with SGC-7901 [2], the IC50 was determined as 18.9 µM.
For the compound `NCCCCCCN[C@@H]1CC[C@@H](c2ccc(Cl)c(Cl)c2)c2ccccc21` (relative stereo), in the experiment on SGC-7901 [1], the outcome was Active. Besides, in the experiment with SGC-7901 [2], the IC50 is 11.1 µM.
For `NCCN[C@@H]1CC[C@@H](c2ccc(Cl)c(Cl)c2)c2ccccc21` (relative stereo), in that order: “Active” and 11 µM.
Take `N[C@@H]1CC[C@H](c2ccc(Cl)c(Cl)c2)c2ccccc21` (relative stereo): the outcome in the experiment with SGC-7901 [1] was inactive.
For `NCCN[C@@H]1CC[C@H](c2ccc(Cl)c(Cl)c2)c2ccccc21` (relative stereo), the outcome with SGC-7901 [1] was Active. Further, the IC50 in the experiment on SGC-7901 [2] came out at 10.7 µM.
For `Clc1ccc([C@@H]2CC[C@@H](NCc3cccc4ccccc34)c3ccccc32)cc1Cl` (relative stereo), the outcome in the experiment on SGC-7901 [1] was inactive.
As for `COc1ccc(CN[C@@H]2CC[C@@H](c3ccc(Cl)c(Cl)c3)c3ccccc32)cc1OC` (relative stereo), the outcome in the experiment with SGC-7901 [1] was inactive.
Consider `Cc1ccc(CN[C@@H]2CC[C@@H](c3ccc(Cl)c(Cl)c3)c3ccccc32)cc1` (relative stereo), for which the result in the experiment on SGC-7901 [1] was inactive.
As to `Clc1ccc(CN[C@@H]2CC[C@@H](c3ccc(Cl)c(Cl)c3)c3ccccc32)cc1Cl` (relative stereo), in the experiment on SGC-7901 [1], the result was inactive.
Still for that read-out and setting: with `N[C@H]1CC[C@H](c2ccc(Cl)c(Cl)c2)c2ccccc21` (relative stereo) the entry was “inactive”.
As for `CC(C)(C)OC(=O)N1CCN(CCN[C@@H]2CC[C@@H](c3ccc(Cl)c(Cl)c3)c3ccccc32)CC1` (relative stereo), in the experiment with SGC-7901 [2], the IC50 worked out at 17.1 µM.
On to `COc1cccc(CN[C@@H]2CC[C@@H](c3ccc(Cl)c(Cl)c3)c3ccccc32)c1` (relative stereo), for which the result in the experiment on SGC-7901 [1] was inactive.
`NCCCCN[C@@H]1CC[C@H](c2ccc(Cl)c(Cl)c2)c2ccccc21` (relative stereo): the result with SGC-7901 [1] was Active. For the same compound, the IC50 with SGC-7901 [2] is 6.3 µM.
Consider `CN[C@H]1CC[C@@H](c2ccc(Cl)c(Cl)c2)c2ccccc21` [SERTRALINE], for which the Activity entry was “Dose-Dependent Effect” in the experiment on SGC-7901 [3], 4.21% with SGC-7901 [5], 20.9% with SGC-7901 [6] and 19.7% with SGC-7901 [7]. Further, the IC50 in the experiment with SGC-7901 [2] turned out to be 18.7 µM. The viability at 8 µM in the experiment on SGC-7901 [4] is 55.2%. Also, the outcome (in the experiment with SGC-7901 [8]; in experiment [9]; in experiment [10]; in experiment [11]; in experiment [12]; in experiment [13]) was Active. The outcome in [14] was Active. In addition, the outcome in experiment [15], in experiment [16] and in [17] was inactive.
Turning to `COc1ccc(CN[C@@H]2CC[C@@H](c3ccc(Cl)c(Cl)c3)c3ccccc32)cc1` (relative stereo), the result in the experiment on SGC-7901 [1] was Active.
Same read-out and setting: with `CC(=O)N[C@H]1CC[C@H](c2ccc(Cl)c(Cl)c2)c2ccccc21` (relative stereo) the entry was “inactive”; with `CCCCN[C@@H]1CC[C@@H](c2ccc(Cl)c(Cl)c2)c2ccccc21` (relative stereo), “Active”.
Consider `NCCCCN[C@@H]1CC[C@@H](c2ccc(Cl)c(Cl)c2)c2ccccc21` (relative stereo), for which the Activity entry is “Dose-Dependent Effect” with SGC-7901 [3], 2.67% in the experiment on SGC-7901 [19], 44.6% in the experiment with SGC-7901 [20] and 14.1% with SGC-7901 [21]. The outcome (in the experiment on SGC-7901 [1]; with SGC-7901 [22]; in [10]; in experiment [12]; in experiment [14]) was Active. In the experiment on SGC-7901 [2], the IC50 was 6.28 µM. Besides, the viability at 3 µM in the experiment with SGC-7901 [18] was found to be 30.7%. Also, the result in experiment [23] and in experiment [24] was inactive.
Take `Clc1ccc([C@@H]2CC[C@@H](NCc3ccccc3)c3ccccc32)cc1Cl` (relative stereo): the outcome with SGC-7901 [1] was Active.
For `Clc1ccc([C@H]2CC[C@H](NCCN3CCNCC3)c3ccccc32)cc1Cl` (relative stereo), the Activity entry was “Dose-Dependent Effect” in the experiment on SGC-7901 [3], 4.06% with SGC-7901 [19], 41% with SGC-7901 [20] and 20.3% in the experiment with SGC-7901 [21]. Besides, the result (in the experiment on SGC-7901 [1]; in the experiment on SGC-7901 [22]; in experiment [10]; in [12]; in experiment [14]) was Active. Further, the half-maximal inhibitory concentration (IC50) in the experiment with SGC-7901 [2] worked out at 5.2 µM. In the experiment with SGC-7901 [18], the viability at 3 µM is 34.5%. For the same compound, the outcome in [25] and in experiment [24] was inactive.
As to `FC(F)(F)c1cccc(CN[C@@H]2CC[C@@H](c3ccc(Cl)c(Cl)c3)c3ccccc32)c1` (relative stereo), the outcome with SGC-7901 [1] was inactive.
